In ChEMBL document CHEMBL1147976 (Eur J Med Chem, 2007):

Experiments:
[1] = tested on: Leishmania infantum; assay: Antipromastigote activity against Leishmania infantum; format: functional, organism-based
Method in brief: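 L. infantum MHOM/FR/78/LEM75 late log-phase promastigotes in phenol-red-free RPMI with 12% foetal calf serum and 10% Alamar Blue. Concentration range added to duplicate cultures, final DMSO below 5%. Incubated 48 h at 25 C. Alamar Blue reduction read by absorbance at 570 and 630 nm. IC50 = concentration giving 50% reduction of Alamar Blue versus control.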

[2] = Toxicity in human macrophages; format: cell-based; settings: macrophage
[3] = Binding affinity to DNA by DNA-methyl green bioassay; design: species or system Homo sapiens
Method in brief: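 Absorbance at 630 nm read at start and after 24 h dark at room temperature. Readings corrected for initial value, normalized to untreated complex. IC50 = 50% drop in DNA-related absorbance.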

[4] = tested on: THP-1; assay: Cytotoxicity against human THP1 cells; format: cell-based
Method in brief: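 Late log-phase human monocytes in RPMI with 10% Alamar Blue and 10% foetal calf serum. Concentration range in duplicate cultures, final DMSO below 5%. Incubated 72 h at 37 C, 5% CO2. Alamar Blue reduction measured as absorbance at 570 and 630 nm. IC50 based on reduction relative to control culture.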

[5] = tested on: Leishmania infantum; assay: Antiamastigote activity against Leishmania infantum; format: functional, organism-based

IC50 [1] [µM]	IC50 [3] [µM]	IC50 [5] [µM]	SMILES	Activity [2]	IC50 [4] [µM]
90.8	59.1		CC(=O)Nc1ccc2cc3ccc(N)cc3nc2c1	Toxic	4.7
46.7	102	12.8	CCCC(=O)Nc1ccc2cc3ccc(NC(=O)CCC)cc3nc2c1		18.9
16.1	> 250	0.8	COc1ccc(C(=O)Nc2ccc3cc4ccc(NC(=O)c5ccc(OC)c(OC)c5)cc4nc3c2)cc1OC		26.8
11.5	> 250	2.9	CC(=O)Nc1ccc2cc3ccc(NC(=O)c4ccc(Cl)cc4)cc3nc2c1		1.9
86.9	> 250		COc1ccc(C(=O)Nc2ccc3cc4ccc(NC(C)=O)cc4nc3c2)cc1	Toxic	1.76
4.31	> 250	1.1	O=C(Nc1ccc2cc3ccc(NC(=O)c4ccccc4)cc3nc2c1)c1ccccc1		110
203	> 250	1.3	COc1ccc(C(=O)Nc2ccc3cc4ccc(NC(C)=O)cc4nc3c2)cc1OC		2.1
342	> 250	4.5	CC(=O)Nc1ccc2cc3ccc(NC(C)=O)cc3nc2c1		738
0.11	> 250	0.2	O=C(Nc1ccc2cc3ccc(NC(=O)c4ccc(Cl)cc4)cc3nc2c1)c1ccc(Cl)cc1		2.49
1.7	> 250	0.03	O=C(Nc1ccc2cc3ccc(NC(=O)c4ccc(F)cc4)cc3nc2c1)c1ccc(F)cc1		0.77
4.8	> 250	1.1	COc1ccc(C(=O)Nc2ccc3cc4ccc(NC(=O)c5ccc(OC)cc5)cc4nc3c2)cc1		13.4
186	> 250		CC(=O)Nc1ccc2cc3ccc(NC(=O)c4ccccc4)cc3nc2c1	Toxic	5.4
133	> 250	0.67	CC(=O)Nc1ccc2cc3ccc(NC(=O)c4ccc(F)cc4)cc3nc2c1		1.1
160	171	7.7	CCC(=O)Nc1ccc2cc3ccc(NC(=O)CC)cc3nc2c1		23.2
0.38		0.14	C[C@@H]1[C@H](O)[C@@H](C)/C=C/C=C/C=C/C=C/C=C/C=C/C=C/[C@H](O[C@@H]2O[C@H](C)[C@@H](O)[C@H](N)[C@@H]2O)C[C@@H]2O[C@](O)(C[C@@H](O)C[C@@H](O)[C@H](O)CC[C@@H](O)C[C@@H](O)CC(=O)O[C@H]1C)C[C@H](O)[C@H]2C(=O)O [AMPHOTERICIN B]		154
	1.38		COc1cccc2c1C(=O)c1c(O)c3c(c(O)c1C2=O)C[C@@](O)(C(=O)CO)C[C@@H]3O[C@H]1C[C@H](N)[C@H](O)[C@H](C)O1 [DOXORUBICIN]		
1.3	> 250	0.12	Nc1ccc2cc3ccc(N)cc3nc2c1 [PROFLAVINE]		2.21
